# Tests used:
# [1] = target: T1, Adenosine receptor A3 (Homo sapiens) (UniProt P0DMS8); experiment: Percent reversal of 100 nM IB-MECA-inhibited cAMP accumulation in CHO cells expressing human adenosine A3 receptor at 1 uM; range 63-110; format: functional, cell-based
# T1 sequence (whole entry): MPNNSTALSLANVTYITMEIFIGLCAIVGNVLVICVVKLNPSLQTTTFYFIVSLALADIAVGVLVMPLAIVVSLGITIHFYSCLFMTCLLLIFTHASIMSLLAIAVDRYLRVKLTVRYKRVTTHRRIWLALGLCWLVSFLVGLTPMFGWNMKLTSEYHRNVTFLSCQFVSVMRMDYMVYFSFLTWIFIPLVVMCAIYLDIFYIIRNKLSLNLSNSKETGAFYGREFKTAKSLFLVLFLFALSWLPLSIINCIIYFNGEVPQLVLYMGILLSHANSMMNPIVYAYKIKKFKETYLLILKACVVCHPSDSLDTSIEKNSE
# Procedure, shortened: (§1)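 CHO cells stably expressing human A3 receptor; membranes in 50 mM Tris HCl, 10 mM MgCl2, 1 mM EDTA pH 7.4 with 5 μM GTP, 0.5 mM […] and 2.0 IU/mL adenosine deaminase. Preincubated 10 min at 37 °C, then IB-MECA (100 nM) and/or antagonist with 1 mM ATP and 10 μM forskolin for 10 min. Boiled 2 min. cAMP read by [3H]cAMP competition with adrenal binding protein.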
# [2] = target: T2, Adenosine receptor A2a (Homo sapiens, UniProt P29274); experiment: Displacement of [3H]-SCH- 58261 from human adenosine A2A receptor expressed in CHO cells; range 461-645; format: cell-based
# T2 sequence (P29274 whole entry): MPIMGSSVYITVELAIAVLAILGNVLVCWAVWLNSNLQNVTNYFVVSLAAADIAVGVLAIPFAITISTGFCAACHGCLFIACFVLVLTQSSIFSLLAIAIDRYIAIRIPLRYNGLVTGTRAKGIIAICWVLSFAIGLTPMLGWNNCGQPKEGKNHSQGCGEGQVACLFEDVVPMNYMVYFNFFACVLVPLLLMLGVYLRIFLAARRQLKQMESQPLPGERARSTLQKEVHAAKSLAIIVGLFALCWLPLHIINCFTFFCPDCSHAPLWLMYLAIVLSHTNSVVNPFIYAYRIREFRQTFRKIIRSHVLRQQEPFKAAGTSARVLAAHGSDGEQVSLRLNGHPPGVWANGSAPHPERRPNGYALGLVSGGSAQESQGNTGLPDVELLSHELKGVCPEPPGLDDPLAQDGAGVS
# [3] = target: T3, Adenosine receptor A2b (Homo sapiens, UniProt P29275); experiment: Displacement of [3H]DPCPX from Adenosine A2b receptor expressed in […]; range 1531-1920; format: cell-based
# T3 sequence (P29275 whole entry): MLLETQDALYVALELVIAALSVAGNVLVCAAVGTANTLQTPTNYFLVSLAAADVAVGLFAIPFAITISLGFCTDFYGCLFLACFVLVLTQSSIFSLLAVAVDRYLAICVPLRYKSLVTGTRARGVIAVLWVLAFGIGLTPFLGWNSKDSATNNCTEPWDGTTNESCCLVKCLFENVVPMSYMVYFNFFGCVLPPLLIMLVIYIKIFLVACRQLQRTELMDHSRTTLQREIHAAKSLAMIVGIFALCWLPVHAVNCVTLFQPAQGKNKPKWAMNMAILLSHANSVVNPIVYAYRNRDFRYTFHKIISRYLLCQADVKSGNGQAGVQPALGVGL
# [4] = target: T4, Adenosine receptor A3 (Homo sapiens, UniProt P0DMS8); experiment: Displacement of [3H]MRE3008-F20 from human adenosine A3 receptor expressed in CHO cells; range 0.63-1.00; format: cell-based
# T4 sequence (P0DMS8 whole entry): T1 sequence (whole entry)
# [5] = target: T5, Adenosine receptor A1 (Homo sapiens, UniProt P30542); experiment: Displacement of [3H]DPCPX from human adenosine A1 receptor expressed in CHO cells; range 632-1003; format: cell-based
# T5 sequence (P30542 whole entry): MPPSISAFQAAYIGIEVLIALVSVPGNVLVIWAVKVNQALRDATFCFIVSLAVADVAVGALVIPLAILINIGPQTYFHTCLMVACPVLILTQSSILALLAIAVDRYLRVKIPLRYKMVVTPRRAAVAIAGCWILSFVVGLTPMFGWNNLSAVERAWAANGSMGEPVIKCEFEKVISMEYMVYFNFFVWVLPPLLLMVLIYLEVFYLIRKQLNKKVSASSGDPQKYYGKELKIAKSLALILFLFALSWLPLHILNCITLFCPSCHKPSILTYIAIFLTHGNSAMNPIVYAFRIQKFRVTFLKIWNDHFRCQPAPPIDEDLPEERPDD
# [6] = target: T4, Adenosine receptor A3; experiment: Inhibition of cAMP accumulation in CHO cells expressing human adenosine A3 receptor; range 5.1-8.9; format: functional, cell-based; procedure, shortened: as §1
# [7] = target: Adenosine receptors; A1 & A3 (Homo sapiens) (UniProt P30542+P0DMS8); experiment: Ratio of binding affinity of human A1 receptor to that of human A3 receptor; format: protein assay
# Procedure, shortened: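 Ki ratio from displacement in CHO membranes, 6–8 concentrations, n=3-6, filtration counting. A1: 1 nM [3H]DPCPX, 50 μg protein, 120 min at 25 °C, nonspecific with 10 μM CHA. A3: 1 nM [3H]MRE3008-F20, 50 μg protein, Tris/10 mM MgCl2 pH 7.4, 120 min at 4 °C, nonspecific with 1 μM MRE3008-F20.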
# [8] = target: Adenosine receptors; A2b & A3 (Homo sapiens) (UniProt P29275+P0DMS8); experiment: Ratio of binding affinity of human A2B receptor to that of human A3 receptor; format: protein assay
# Procedure, shortened: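 Ki ratio, n=3-6, 6–8 concentrations. A2B in HEK-293 membranes (20 μg): 40 nM [3H]DPCPX, 50 mM Tris HCl, 10 mM MgCl2, 1 mM EDTA, 0.1 mM benzamidine pH 7.4, 2 IU/mL adenosine deaminase, 60 min at 25 °C, nonspecific with 100 μM NECA. A3 in CHO membranes (50 μg): 1 nM [3H]MRE3008-F20, 120 min at 4 °C.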
# [9] = target: T2, Adenosine receptor A2a; experiment: Displacement of [3H]-SCH- 58261 from human adenosine A2A receptor expressed in CHO cells; range 484-558; format: cell-based
# Procedure, shortened: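 Membranes from CHO cells stably expressing human A2A receptor, grown in DMEM/F12 without nucleosides, resuspended in 50 mM Tris HCl, 10 mM MgCl2, pH 7.4; 50 μg protein/assay. Competition with [3H]SCH 58261 at 6–8 or more compound concentrations, 60 min at 25 °C; nonspecific binding with 50 μM NECA. Filtration on GF/B filters, scintillation counting; n=3-6.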
# [10] = target: T3, Adenosine receptor A2b; experiment: Displacement of [3H]DPCPX from Adenosine A2b receptor expressed in […]; range 332-369; format: cell-based
# [11] = target: T4, Adenosine receptor A3; experiment: Displacement of [3H]MRE3008-F20 from human adenosine A3 receptor expressed in CHO cells; range 0.08-0.27; format: cell-based
# [12] = target: T5, Adenosine receptor A1; experiment: Displacement of [3H]DPCPX from human adenosine A1 receptor expressed in CHO cells; range 365-550; format: cell-based
# [13] = target: T4, Adenosine receptor A3; experiment: Inhibition of cAMP accumulation in CHO cells expressing human A3 adenosine receptor; format: functional, cell-based
# [14] = target: T1, Adenosine receptor A3 (Homo sapiens); conditions: CHO, 1 uM
# [15] = target: T2, Adenosine receptor A2a; experiment: Displacement of [3H]-SCH- 58261 from human adenosine A2A receptor expressed in CHO cells; range 1.4-2.1; format: cell-based
# Procedure, shortened: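 CHO membranes expressing human A2A receptor (50 μg protein) in 50 mM Tris HCl, 10 mM MgCl2, pH 7.4, competed against [3H]SCH 58261. At least 6–8 test concentrations were used, with 60 min incubation at 25 °C. Nonspecific binding defined by 50 μM NECA; n=3-6.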
# [16] = target: T5, Adenosine receptor A1; experiment: Displacement of [3H]DPCPX from human adenosine A1 receptor expressed in CHO cells; range 11-17; format: cell-based
# [17] = target: T1, Adenosine receptor A3 (Homo sapiens); experiment: Percentage of blockade by 1 uM of the inhibition by 100 nM IB-MECA-inhibited cAMP accumulation in CHO cells expressing human adenosine A3 receptor.; format: functional, cell-based; procedure, shortened: as §1
# [18] = target: T4, Adenosine receptor A3; experiment: biochemical
# [19] = target: T3, Adenosine receptor A2b; experiment: Displacement of [3H]DPCPX from Adenosine A2b receptor expressed in HEK-293 cells; range 40-69
# [20] = target: T2, Adenosine receptor A2a; experiment: Displacement of [3H]-SCH- 58261 from human adenosine A2A receptor expressed in CHO cells; range 850-1230; format: cell-based
# [21] = target: T3, Adenosine receptor A2b; experiment: Displacement of [3H]-DPCPX from Adenosine A2b receptor expressed in […]; range 52-65; format: cell-based
# [22] = target: T5, Adenosine receptor A1; experiment: Displacement of [3H]DPCPX from human adenosine A1 receptor expressed in CHO cells; range 254-356; format: cell-based
# [23] = target: T1, Adenosine receptor A3 (Homo sapiens); conditions: CHO, 1 uM; remark: listed apart in the source
# [24] = target: T4, Adenosine receptor A3; experiment: biochemical; remark: listed apart in the source
# [25] = target: T3, Adenosine receptor A2b; experiment: Displacement of [3H]DPCPX from Adenosine A2b receptor expressed in […]; range 3.9-6.7; format: cell-based
# [26] = target: T4, Adenosine receptor A3; experiment: Displacement of [3H]MRE3008-F20 from human adenosine A3 receptor expressed in CHO cells; range 247-317; format: cell-based
# [27] = target: T2, Adenosine receptor A2a; experiment: biochemical
# [28] = target: T3, Adenosine receptor A2b; experiment: Displacement of [3H]DPCPX from Adenosine A2b receptor expressed in […]; range 1637-2582; format: cell-based
smiles,measurement,setting,value
COc1ccc(NC(=O)Nc2nc3nn(C(C)(C)C)cc3c3nc(-c4ccco4)nn23)cc1,inhibition,[1],84%
same,Ki,[2],545 nM
same,Ki,[3],1720 nM
same,Ki,[4],0.8 nM
same,Ki,[5],796 nM
same,IC50,[6],6.8 nM
same,Ratio,[7],995
same,Ratio,[8],2140
COc1ccc(NC(=O)Nc2nc3n[nH]cc3c3nc(-c4ccco4)nn23)cc1,Ki,[9],520 nM
same,Ki,[10],350 nM
same,Ki,[11],0.14 nM
same,Ki,[12],448 nM
same,IC50,[13],1.8 nM
same,Ratio,[7],3200
same,Ratio,[8],2500
same,inhibition,[14],98%
CCCCn1cc2c(nc(N)n3nc(-c4ccco4)nc23)n1,Ki,[15],1.6 nM
same,Ki,[16],14 nM
same,Ratio,[7],0.02
same,Ratio,[8],0.09
same,inhibition,[17],15%
same,Ki,[18],600 nM
same,Ki,[19],53 nM
COc1ccc(NC(=O)Nc2nc3nn(CC=C(C)C)cc3c3nc(-c4ccco4)nn23)cc1,Ki,[20],1020 nM
same,Ki,[21],58 nM
same,Ki,[22],300 nM
same,Ratio,[7],7.5
same,Ratio,[8],1.45
same,inhibition,[23],42%
same,Ki,[24],40 nM
Nc1nc2nn(CCc3ccccc3)cc2c2nc(-c3ccco3)nn12,Ki,[25],5.1 nM
same,Ki,[26],280 nM
same,Ratio,[7],0.003
same,Ratio,[8],0.0017
same,inhibition,[17],28%
same,Ki,[27],0.34 nM
CCCn1cc2c(nc(NC(=O)Nc3ccc(OC)cc3)n3nc(-c4ccco4)nc23)n1,Ki,[28],2060 nM

# Source: ChEMBL document CHEMBL1133118 (J Med Chem, 2000)
